pEC50, pIC50: −log10 of the molar value. The source made the active and inactive calls. No cut-off for these calls is given here.
What was measured:
MCF7 [1] = assay: Antiproliferative activity against 2D culture of human MCF7 cells assessed as cell proliferation at 100 nM after 48 hrs by MTT assay; assay type: functional; conditions: MCF7, 48 h, read-out: Activity
How it was run: (§1)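 MTT assay in 2D cultures; cells grown in DMEM with 10% FBS, penicillin/streptomycin, 2 mM L-glutamine at 37 °C in 5% CO2, then treated in charcoal-treated FCS medium for 48 h at 100 nM. Ethanol vehicle controls; proliferation expressed as percentage ± SD of vehicle-treated cells.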

PC-3 = assay: Antiproliferative activity against 2D culture of human PC3 cells assessed as cell proliferation at 100 nM after 48 hrs by MTT assay; assay type: functional; conditions: PC-3, 48 h, read-out: Activity; how it was run: as §1
SK-OV-3 = assay: Antiproliferative activity against 2D culture of human SKOV3 cells assessed as cell proliferation at 100 nM after 48 hrs by MTT assay; assay type: functional; conditions: SK-OV-3, 48 h, read-out: Activity; how it was run: as §1
[2] = Antiproliferative activity against 2D culture of human HaCaT cells assessed as cell proliferation at 100 nM after 48 hrs by MTT assay; assay type: cell-based; conditions: HaCaT cells (2D culture), read-out: Activity; how it was run: as §1
MCF7 [3] = assay: Antiproliferative activity against 3D culture of human MCF7 cells assessed as cell proliferation at 100 nM after 5 days by DAPI staining-based phase contrast microscopic method; assay type: functional; conditions: MCF7, 120 h, read-out: Activity
How it was run: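 Three-dimensional MCF-7 cultures treated 5 days with 10^-7 M in charcoal-treated FCS medium; ethanol vehicle. Phase-contrast photographs taken, sphere diameters traced manually across each sphere and scored as relative units; proliferation given as percentage ± SD of vehicle-treated cells.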

HaCaT = assay: Induction of human HaCaT cell differentiation at 100 nM after 48 hrs; assay type: functional, cell-based
How it was run: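 HaCaT keratinocytes treated with 100 nM for 48 hours in charcoal-treated FCS medium, ethanol vehicle control, and differentiation then assessed.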

Vitamin D3 receptor [4] = molecular target: T1, Vitamin D3 receptor (Homo sapiens, UniProt P11473); assay: Displacement of fluormone from human full length VDR after 2 hrs by fluorescence polarization assay
T1 sequence (P11473 whole entry): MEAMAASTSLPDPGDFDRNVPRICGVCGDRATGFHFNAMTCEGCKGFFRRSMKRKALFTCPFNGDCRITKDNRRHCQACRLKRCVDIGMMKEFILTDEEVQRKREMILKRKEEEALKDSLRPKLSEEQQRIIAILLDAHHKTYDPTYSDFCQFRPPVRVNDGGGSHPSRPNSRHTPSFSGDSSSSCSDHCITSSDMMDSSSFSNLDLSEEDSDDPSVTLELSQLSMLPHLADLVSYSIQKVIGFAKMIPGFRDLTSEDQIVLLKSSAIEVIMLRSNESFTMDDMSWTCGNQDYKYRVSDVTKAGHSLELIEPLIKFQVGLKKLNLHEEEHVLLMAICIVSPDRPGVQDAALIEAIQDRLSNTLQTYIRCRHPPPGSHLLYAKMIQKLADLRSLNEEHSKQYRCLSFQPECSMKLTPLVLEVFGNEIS

[5] = molecular target: T2, Vitamin D3 receptor (Homo sapiens) (UniProt P11473); assay: Displacement of fluormone from human full length VDR after 2 hrs by fluorescence polarization assay relative to 1,25D; conditions: concentration not given here
T2 sequence (whole entry): T1 sequence (P11473 whole entry)
How it was run: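 Competitive fluorescence polarization VDR binding kit used per manufacturer conditions; compounds tested from 10^-11 to 10^-5 M. IC50 calculated from averaged measurements; activity also expressed as percentage with 1,25D set to 100%.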

Vitamin D3 receptor [6] = molecular target: T1, Vitamin D3 receptor; assay: Agonist activity at VDR in human MCF7 cells assessed as increase in transcription of CYP24A1 gene after 24 hrs by luciferase reporter gene assay; assay type: cell-based
[7] = molecular target: T2, Vitamin D3 receptor (Homo sapiens); assay: Agonist activity at VDR in human MCF7 cells assessed as transcription of CYP24A1 gene after 24 hrs by luciferase reporter gene assay relative to 1,25D; assay type: cell-based
How it was run: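 Cells transfected with 1 µg pCYP24A1-Luc plasmid (luciferase under a consensus VDRE from the 24-hydroxylase promoter); after 24 h medium replaced with compound at 10^-11 to 10^-6 M. Bioluminescence imaged and total photon counts quantified. EC50 from dose-response curves as concentration raising luciferase activity by 50%; ratio given as analogue EC50 relative to 1,25D.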

Mus musculus [8] = assay: Hypercalcemic activity in CD1 mouse assessed as serum calcium levels at 0.3 ug/kg, ip administered every other day for 3 weeks measured on […] relative to 1,25D; assay type: ADME, organism-based; conditions: in vivo, 0.0003 mg/kg, 504 h
How it was run: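 Mice dosed every other day for 21 days at 0.3 µg/kg, n=5 per group, with vehicle controls; serum calcium reported as mean ± SD.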

MDA-MB-231 [9] = assay: Antitumor activity against luciferase expressing human MDA-MB-231 cells xenografted in SCID mouse assessed as tumor growth inhibition at 1 ug/kg, ip administered every other day measured every 7 days […] to day 28 post last dose; assay type: functional, organism-based
How it was run: (§2)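 SCID mice given subcutaneous MDA-MB-231-luc cells; ten days later (treatment day 0) split into two groups, dosed i.p. at 1 µg/kg in sesame oil, controls sesame oil. Tumor growth followed by in vivo bioluminescence imaging (photon flux) every 7 days until day 28; survival followed to day 60.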

MDA-MB-231 [10] = assay: Antitumor activity against luciferase expressing human MDA-MB-231 cells xenografted in SCID mouse assessed as increase in mouse survival at 1 ug/kg, ip administered every other day starting from day 10 post tumor implantation to day 60; assay type: functional, organism-based; how it was run: as §2
Mus musculus [11] = assay: Toxicity in CD1 mouse assessed as effect on liver at 0.5 to 5 ug/kg, ip administered every other day for 3 weeks measured on […] by hematoxylin and eosin staining-based assay; assay type: organism-based; conditions: in vivo, 504 h
Mus musculus [12] = assay: Toxicity in CD1 mouse assessed as effect on kidney at 0.5 to 5 ug/kg, ip administered every other day for 3 weeks measured on […] by hematoxylin and eosin staining-based assay; assay type: organism-based; conditions: in vivo, 504 h
Mus musculus [13] = assay: Toxicity in CD1 mouse assessed as body weight loss at 0.5 to 5 ug/kg, ip administered every other day for 3 weeks measured every week during compound dosing; assay type: organism-based; conditions: in vivo, 504 h
Mus musculus [14] = assay: Hypercalcemic activity in CD1 mouse serum at 0.5 to 5 ug/kg, ip administered every other day for 3 weeks measured on […]; assay type: ADME, organism-based; conditions: in vivo, 504 h
MDA-MB-436 [15] = assay: Cytotoxicity against 3D culture of cancer stem cells derived from human MDA-MB-436 cells assessed as decrease in growth of mammospheres at 100 nM after 5 days by DAPI staining-based phase contrast microscopic method; assay type: functional, cell-based
How it was run: (§3)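 MDA-MB-436 cells enriched in cancer stem cells grown in a commercial 3D sphere assay per manufacturer's instructions; ethanol or compound (10^-8 or 10^-7 M) added for 5 days. Mammosphere number and diameter quantified from phase-contrast images by manual diameter tracing.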

MDA-MB-436 [16] = assay: Cytotoxicity against 3D culture of cancer stem cells derived from human MDA-MB-436 cells assessed as decrease in number of mammospheres at 100 nM after 5 days by DAPI staining-based phase contrast microscopic method; assay type: functional, cell-based; how it was run: as §3

| SMILES | pIC50 (Vitamin D3 receptor [4]) | inhibition [5] [%] | pEC50 (Vitamin D3 receptor [6]) | Activity [7] [%] | Activity (Mus musculus [8]) [%] | growth at 0.1 µM (MCF7 [1]) [%] | growth at 0.1 µM (PC-3) [%] | growth at 0.1 µM (SK-OV-3) [%] | viability at 48 h, 0.1 µM [2] [%] | growth at 0.1 µM (MCF7 [3]) [%] | Activity (HaCaT) | TGI (MDA-MB-231 [9]) | Activity (MDA-MB-231 [10]) | Activity (Mus musculus [11]) | Activity (Mus musculus [12]) | Activity (Mus musculus [13]) | Activity (Mus musculus [14]) | Activity (MDA-MB-436 [15]) | Activity (MDA-MB-436 [16]) |
| --- | --- | --- | --- | --- | --- | --- | --- | --- | --- | --- | --- | --- | --- | --- | --- | --- | --- | --- | --- |
| C=C1/C(=C\C=C2/CCC[C@]3(C)[C@@H]([C@H](C)CCCC(C)(C)O)CC[C@@H]23)C[C@@H](O)C[C@@H]1O [CALCITRIOL] | – | – | – | – | – | 66 | 77 | 78 | 69 | 61 | Active | – | – | – | – | – | – | – | – |
| C=C1/C(=C\C=C(/CCCCCCC)c2cccc(CCCCCC(C)(C)O)c2)C[C@@H](O)C[C@@H]1O | 6.80 to 8.46 | 7 | 7.40 to 7.54 | 5 | 0 | 69 | 79 | 83 | 71 | 55 | Active | – | – | – | – | – | – | – | – |
| C=C1/C(=C\C=C(/CCCCCC)c2cccc(CCCCCC(C)(C)O)c2)C[C@@H](O)C[C@@H]1O | 7.40 to 8.08 | 9 | 7.89 to 8.00 | 17 | 0 | 78 | 80 | 76 | 74 | 79 | Active | – | – | – | – | – | – | – | – |
| C=C1/C(=C\C=C(/CCC)c2cccc(CCCCCC(C)(C)O)c2)C[C@@H](O)C[C@@H]1O | 7.26 to 8.25 | 10 | 8.00 to 8.07 | 21 | 41 | 69 | 83 | 82 | 71 | 74 | Active | – | – | – | – | – | – | – | – |

Second part, led by results:

| pIC50 (Vitamin D3 receptor [4]) | inhibition [5] [%] | pEC50 (Vitamin D3 receptor [6]) | Activity [7] [%] | Activity (Mus musculus [8]) [%] | SMILES | growth at 0.1 µM (MCF7 [1]) [%] | growth at 0.1 µM (PC-3) [%] | growth at 0.1 µM (SK-OV-3) [%] | viability at 48 h, 0.1 µM [2] [%] | growth at 0.1 µM (MCF7 [3]) [%] | Activity (HaCaT) | TGI (MDA-MB-231 [9]) | Activity (MDA-MB-231 [10]) | Activity (Mus musculus [11]) | Activity (Mus musculus [12]) | Activity (Mus musculus [13]) | Activity (Mus musculus [14]) | Activity (MDA-MB-436 [15]) | Activity (MDA-MB-436 [16]) |
| --- | --- | --- | --- | --- | --- | --- | --- | --- | --- | --- | --- | --- | --- | --- | --- | --- | --- | --- | --- |
| 7.96 to 8.35 | 24 | 8.21 to 8.25 | 33 | 0 | C=C1/C(=C\C=C(/CC)c2cccc(CCCCCC(C)(C)O)c2)C[C@@H](O)C[C@@H]1O | 65 | 78 | 78 | 68 | 69 | Active | Active | Active | Non-Toxic | Non-Toxic | Non-Toxic | Non-Toxic | Active | Active |
| 7.74 to 8.00 | 12 | 7.96 to 8.05 | 19 | 34 | C=C1/C(=C\C=C(/CCCC)c2cccc(CCCCCC(C)(C)O)c2)C[C@@H](O)C[C@@H]1O | 74 | 84 | 81 | 71 | 84 | Active | – | – | – | – | – | – | – | – |

— ChEMBL document CHEMBL4184327, “Aromatic-Based Design of Highly Active and Noncalcemic Vitamin D Receptor Agonists” (J Med Chem, 2018)
